We go through one compound from ChEMBL document CHEMBL4732185, “Synthesis, biological evaluation and structure-activity relationship of novel dichloroacetophenones targeting pyruvate dehydrogenase kinases with potent anticancer activity” (Eur J Med Chem, 2021).

The subject of one assay is MCF7. In words: Antiproliferative activity against human MCF7 cells assessed as growth inhibition at 1 uM after 72 hrs by MTT assay relative to control. The class given is functional. Particulars: read-out: GI. In a few lines:
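Single-concentration MTT screen on MCF-7 and A549 cells grown in DMEM + 10% FBS. Cells at 3000–6000/well, cultured overnight, then given compound in buffer with 1% DMSO for 72 h. MTT (0.5 mg/mL) added for 4 h, formazan dissolved in DMSO, A570 read. Percent inhibition reported as the average ± S.D. of three independent measurements.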
A general note: Formazan colour is commonly taken as a measure of viable cells.

Assay [1] relates to A-375. In words: Induction of cell cycle arrest in human A375 cells assessed as accumulation at G1 phase at 2.5 uM after 24 hrs by propidium iodide staining based flow cytometric analysis (reference value: 52.65%). In kind it is functional. In general terms: A flow cytometer gives signals particle by particle.
Assay [2] deals with A-375. The experiment in a line: Induction of apoptosis in human A375 cells assessed as late apoptotic cells at 1 uM after 36 hrs by annexinV-FITC/propidium iodide staining based flow cytometric analysis (reference value: 1.02%). The class given is functional.
Another assay deals with HCT-116. In words: Antiproliferative activity against human HCT-116 cells assessed as growth inhibition after 72 hrs by MTT assay. The class given is functional, cell-based. Particulars: Homo sapiens, HCT-116, 72 h; read-out: IC50. In a few lines:
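MTT viability assay. Cancer lines seeded at 3000–6000 cells/well and L02 at 7000 cells/well, cultured overnight, then exposed to a full dose range for 72 h. MTT (0.5 mg/mL) added for 4 h, supernatant removed, formazan dissolved in DMSO, absorbance read at 570 nm. IC50 taken as the mean of three independent experiments. Cells grown in DMEM + 10% FBS, 37 °C, 5% CO2.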

Assay [3] relates to A-375. The experiment in a line: Induction of apoptosis in human A375 cells assessed as late apoptotic cells at 5 uM after 12 hrs by annexinV-FITC/propidium iodide staining based flow cytometric analysis (reference value: 0.63%). In kind it is functional.

By IC50 is commonly meant the concentration that inhibits the measured activity by half.

In the case of `CC(C)(CO)c1ccc(Nc2ccc(C(=O)C(Cl)Cl)cc2[N+](=O)[O-])cc1`, the inhibition of growth at 1 µM in the assay with MCF7 came out at 38.9%. Also, the Activity in the assay with A-375 [1] worked out at 60.75%; with A-375 [2], 7.43%; with A-375 [3], 6.88%. Moreover, in the assay on HCT-116, the IC50 came out at 2100 nM.
